Source: ChEMBL document CHEMBL4007487, “Discovery of Novel Pyridone-Conjugated Monosulfactams as Potent and Broad-Spectrum Antibiotics for Multidrug-Resistant Gram-Negative Infections” (J Med Chem, 2017)
Values after ≈ are worked out from the molar mass of the structure shown.

Experiments:
Pseudomonas aeruginosa = experiment: Antibacterial activity against extended spectrum beta-lactamase IMP-4 producing multidrug resistant Pseudomonas aeruginosa clinical isolates after 18 hrs by broth microdilution method; type: functional
Klebsiella pneumoniae = experiment: Antibacterial activity against extended spectrum beta-lactamase KPC-2 producing multidrug resistant Klebsiella pneumoniae clinical isolates after 18 hrs by broth microdilution method; type: functional
Acinetobacter baumannii = experiment: Antibacterial activity against extended spectrum beta-lactamase OXA-23 producing multidrug resistant Acinetobacter baumannii clinical isolates after 18 hrs by broth microdilution method; type: functional
Escherichia coli = experiment: Antibacterial activity against extended spectrum beta-lactamases producing Escherichia coli clinical isolates after 18 hrs by broth microdilution method; type: functional
Plasma = experiment: Fraction unbound in human plasma at 10 uM after 4 hrs by LC-MS/MS based rapid equilibrium dialysis method; type: ADME, cell-free
Summary of the method: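 Human plasma spiked at 10 μM was dialysed against buffer in a rapid equilibrium dialysis device for 4 h at 37 °C under 5% CO2 (n = 4). Both sides were quantified by LC–MS/MS. Fraction unbound was taken as the buffer concentration divided by the total plasma-side concentration.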

[1] = Drug degradation in human plasma at 10 uM after 4 hrs by LC-MS/MS analysis; type: ADME, cell-free; details: read-out: Drug degradation
Summary of the method: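 Human plasma containing compound (10 μM, n = 4) was incubated for 4 h at 37 °C under 5% CO2. Concentrations at T0 and at 4 h were measured by LC–MS/MS, and degradation was expressed as a percentage relative to the T0 average.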

[2] = Klebsiella pneumoniae, 18 h, read-out: MIC

Row | SMILES | MIC (Pseudomonas aeruginosa) [µg/mL] | MIC (Klebsiella pneumoniae; [2]) [µg/mL] | MIC (Acinetobacter baumannii) [µg/mL] | MIC (Escherichia coli) [µg/mL] | Fu (Plasma) [%] | metabolised at 4 h, 10 µM [1] [%] | MIC (Klebsiella pneumoniae) [µg/mL]
1 | Cn1nc(O)c(=O)nc1SCCO/N=C(\C(=O)N[C@@H]1C(=O)N(OS(=O)(=O)O)C1(C)C)c1csc(N)n1 | 16 to 64 (≈ 28.3 to 113 µM) | 16 to 64 (≈ 28.3 to 113 µM) | 16 to 64 (≈ 28.3 to 113 µM) | 1 to 8 (≈ 1.77 to 14.2 µM) |  |  | 
2 | CO/N=C(\C(=O)N[C@@H]1C(=O)N2C(C(=O)[O-])=CCS[C@H]12)c1csc(N)n1.[Na+] [CEFTIZOXIME SODIUM] | > 64 | 32 to 64 | 32 to 64 | 0.5 to 2 |  |  | 
3 | CC1(C)[C@H](NC(=O)/C(=N\OC(CO)c2cc(=O)c(O)cn2O)c2csc(N)n2)C(=O)N1OS(=O)(=O)O (stereo partly specified) | 0.25 to 16 (≈ 0.456 to 29.2 µM) | 0.25 to 64 (≈ 0.456 to 117 µM) | 0.5 to 2 (≈ 0.912 to 3.65 µM) | 0.06 to 4 (≈ 0.109 to 7.29 µM) | 59 | 50 | 
4 | CSC[C@H](O/N=C(\C(=O)N[C@@H]1C(=O)N(OS(=O)(=O)O)C1(C)C)c1csc(N)n1)c1cc(=O)c(O)cn1O | 0.5 to 2 (≈ 0.864 to 3.46 µM) |  | 0.5 to 4 (≈ 0.864 to 6.91 µM) |  | 29 | 39 | >0.06 to 64
5 | Cc1cc(=O)c(O)cn1CCO/N=C(\C(=O)N[C@@H]1C(=O)N(OS(=O)(=O)O)C1(C)C)c1csc(N)n1 | 64 (≈ 121 µM) | 8 to 64 (≈ 15.1 to 121 µM) | 8 to 64 (≈ 15.1 to 121 µM) | 1 to 64 (≈ 1.88 to 121 µM) |  |  | 
6 | CC1(C)[C@H](NC(=O)/C(=N\OC(c2nccs2)c2cc(=O)c(O)cn2O)c2csc(N)n2)C(=O)N1OS(=O)(=O)O (stereo partly specified) | 1 to 2 (≈ 1.66 to 3.32 µM) |  | 0.5 to 2 (≈ 0.831 to 3.32 µM) |  |  |  | 
7 | CC(C)[C@@H](O/N=C(\C(=O)N[C@@H]1C(=O)N(OS(=O)(=O)O)C1(C)C)c1csc(N)n1)c1cc(=O)c(O)cn1O | 1 to 4 (≈ 1.78 to 7.14 µM) | 0.06 to 0.5 (≈ 0.107 to 0.892 µM) | 0.25 to 64 (≈ 0.446 to 114 µM) | 0.06 to 2 (≈ 0.107 to 3.57 µM) |  |  | 
8 | COCC(O/N=C(\C(=O)N[C@@H]1C(=O)N(OS(=O)(=O)O)C1(C)C)c1csc(N)n1)c1cc(=O)c(O)cn1O (stereo partly specified) | 1 to 4 (≈ 1.78 to 7.11 µM) | 0.06 to 2 (≈ 0.107 to 3.56 µM) | 0.125 to 1 (≈ 0.222 to 1.78 µM) |  | 67 | 57 | 
9 | CC1(C)[C@H](NC(=O)/C(=N\OC(c2cccs2)c2cc(=O)c(O)cn2O)c2csc(N)n2)C(=O)N1OS(=O)(=O)O (stereo partly specified) | 0.5 to 2 (≈ 0.832 to 3.33 µM) | 0.06 to 16 (≈ 0.0999 to 26.6 µM) | 0.5 to 2 (≈ 0.832 to 3.33 µM) |  |  |  | 
10 | CC(O/N=C(\C(=O)N[C@@H]1C(=O)N(OS(=O)(=O)O)C1(C)C)c1csc(N)n1)c1cc(=O)c(O)cn1O (stereo partly specified) | 0.25 to 8 (≈ 0.469 to 15 µM) |  | 0.5 to 64 (≈ 0.939 to 120 µM) | 0.06 to 0.25 (≈ 0.113 to 0.469 µM) | 41 | 24 | 0.03 to 64
11 | CC1(C)[C@H](NC(=O)/C(=N\OCc2ccn(O)c(=O)c2)c2csc(N)n2)C(=O)N1OS(=O)(=O)O | 64 (≈ 127 µM) | 4 to 64 (≈ 7.96 to 127 µM) | 4 to 64 (≈ 7.96 to 127 µM) | 0.25 to 4 (≈ 0.498 to 7.96 µM) |  |  | 
12 | CC(=O)N(O)CCO/N=C(\C(=O)N[C@@H]1C(=O)N(OS(=O)(=O)O)C1(C)C)c1csc(N)n1 | ≥ 64 | 32 to 64 (≈ 66.6 to 133 µM) | 16 to 64 (≈ 33.3 to 133 µM) | 4 to 32 (≈ 8.32 to 66.6 µM) |  |  | 
13 | CC(C)[C@H](O/N=C(\C(=O)N[C@@H]1C(=O)N(OS(=O)(=O)O)C1(C)C)c1nc(N)sc1Cl)c1cc(=O)c(O)cn1O | 0.06 to 1 (≈ 0.101 to 1.68 µM) | 0.25 to 0.5 (≈ 0.42 to 0.84 µM) | 0.5 to 1 (≈ 0.84 to 1.68 µM) | 0.06 to 1 (≈ 0.101 to 1.68 µM) | 23 | 33 | 
14 | CC(C)C(O/N=C(\C(=O)N[C@@H]1C(=O)N(OS(=O)(=O)O)C1(C)C)c1nsc(N)n1)c1cc(=O)c(O)cn1O (stereo partly specified) | 0.5 to 32 (≈ 0.89 to 57 µM) | 0.06 to 1 (≈ 0.107 to 1.78 µM) | 0.5 to 4 (≈ 0.89 to 7.12 µM) | 0.06 to 2 (≈ 0.107 to 3.56 µM) | 28 | 11 | 
15 | CC(C)OCC(O/N=C(\C(=O)N[C@@H]1C(=O)N(OS(=O)(=O)O)C1(C)C)c1csc(N)n1)c1cc(=O)c(O)cn1O (stereo partly specified) | 0.5 to 8 (≈ 0.847 to 13.5 µM) | 0.25 to 64 (≈ 0.423 to 108 µM) | 1 to 8 (≈ 1.69 to 13.5 µM) |  |  |  | 
16 | CCC(O/N=C(\C(=O)N[C@@H]1C(=O)N(OS(=O)(=O)O)C1(C)C)c1csc(N)n1)c1cc(=O)c(O)cn1O (stereo partly specified) | 0.125 to 4 (≈ 0.229 to 7.32 µM) |  | 0.25 to 2 (≈ 0.457 to 3.66 µM) | 0.25 to 2 (≈ 0.457 to 3.66 µM) | 35 | 27 | >0.03 to 64
17 | CC1(C)[C@H](NC(=O)/C(=N\OC(c2ccccc2)c2cc(=O)c(O)cn2O)c2csc(N)n2)C(=O)N1OS(=O)(=O)O (stereo partly specified) | 0.5 to 2 (≈ 0.841 to 3.36 µM) |  | 0.5 to 2 (≈ 0.841 to 3.36 µM) |  |  |  | 
18 | CNC(=O)C(O/N=C(\C(=O)N[C@@H]1C(=O)N(OS(=O)(=O)O)C1(C)C)c1csc(N)n1)c1cc(=O)c(O)cn1O (stereo partly specified) | 4 (≈ 6.95 µM) | 0.25 to 2 (≈ 0.434 to 3.48 µM) | 0.25 to 1 (≈ 0.434 to 1.74 µM) | 0.06 to 4 (≈ 0.104 to 6.95 µM) | 69 | 36 | 
19 | COC(=O)C(O/N=C(\C(=O)N[C@@H]1C(=O)N(OS(=O)(=O)O)C1(C)C)c1csc(N)n1)c1cc(=O)c(O)cn1O (stereo partly specified) | 1 to 4 (≈ 1.73 to 6.94 µM) | 0.25 to 2 (≈ 0.434 to 3.47 µM) | 0.5 to 1 (≈ 0.867 to 1.73 µM) | 0.25 to 1 (≈ 0.434 to 1.73 µM) | 61 | 66 | 
20 | CC(C)[C@@H](O/N=C(\C(=O)N[C@@H]1C(=O)N(OS(=O)(=O)O)C1(C)C)c1nsc(N)n1)c1cc(=O)c(O)cn1O | 1 to 4 (≈ 1.78 to 7.12 µM) | 0.5 to 2 (≈ 0.89 to 3.56 µM) | 0.5 to 64 (≈ 0.89 to 114 µM) | 0.5 to 8 (≈ 0.89 to 14.2 µM) |  |  | 
21 | CSC[C@@H](O/N=C(\C(=O)N[C@@H]1C(=O)N(OS(=O)(=O)O)C1(C)C)c1csc(N)n1)c1cc(=O)c(O)cn1O | 1 to 8 (≈ 1.73 to 13.8 µM) | 0.125 to 0.5 (≈ 0.216 to 0.864 µM) | 0.5 to 2 (≈ 0.864 to 3.46 µM) |  |  |  | 
22 | CC(C)[C@H](O/N=C(\C(=O)N[C@@H]1C(=O)N(OS(=O)(=O)O)C1(C)C)c1nsc(N)n1)c1cc(=O)c(O)cn1O | 1 to 2 (≈ 1.78 to 3.56 µM) | 1 to 4 (≈ 1.78 to 7.12 µM) | 1 to 4 (≈ 1.78 to 7.12 µM) | 0.5 to 2 (≈ 0.89 to 3.56 µM) | 27 | 16 | 
23 | C=CC(O/N=C(\C(=O)N[C@@H]1C(=O)N(OS(=O)(=O)O)C1(C)C)c1csc(N)n1)c1cc(=O)c(O)cn1O (stereo partly specified) | 0.5 to 2 (≈ 0.918 to 3.67 µM) |  | 0.25 to 2 (≈ 0.459 to 3.67 µM) |  |  |  | >0.03 to 64
24 | CC1(C)[C@H](NC(=O)/C(=N\OC(C(=O)O)c2cc(=O)c(O)cn2O)c2csc(N)n2)C(=O)N1OS(=O)(=O)O (stereo partly specified) | 1 to 4 (≈ 1.78 to 7.11 µM) | 0.25 to 1 (≈ 0.444 to 1.78 µM) | 0.5 (≈ 0.889 µM) | 0.125 to 4 (≈ 0.222 to 7.11 µM) |  |  | 
25 | CC(O/N=C(\C(=O)N[C@@H]1C(=O)N(OS(=O)(=O)O)C1(C)C)c1nsc(N)n1)c1cc(=O)c(O)cn1O (stereo partly specified) | 0.5 to 64 (≈ 0.937 to 120 µM) | 0.25 to 64 (≈ 0.469 to 120 µM) | 2 to 64 (≈ 3.75 to 120 µM) |  | 37 | 13 | 
26 | CC(C)SCC(O/N=C(\C(=O)N[C@@H]1C(=O)N(OS(=O)(=O)O)C1(C)C)c1csc(N)n1)c1cc(=O)c(O)cn1O (stereo partly specified) | 0.25 to 4 (≈ 0.412 to 6.59 µM) | 0.06 to 1 (≈ 0.0989 to 1.65 µM) | 0.25 to 2 (≈ 0.412 to 3.3 µM) |  | 21 | 34 | 
27 | CC1(C)[C@H](NC(=O)/C(=N\OC(c2cc(=O)c(O)cn2O)C2CC2)c2csc(N)n2)C(=O)N1OS(=O)(=O)O (stereo partly specified) | 0.25 to 4 (≈ 0.448 to 7.16 µM) |  | 0.5 to 2 (≈ 0.895 to 3.58 µM) | 0.06 to 4 (≈ 0.107 to 7.16 µM) | 39 | 24 | 0.06 to 64
28 | CC(O/N=C(\C(=O)N[C@@H]1C(=O)N(OS(=O)(=O)O)C1(C)C)c1nc(N)sc1Cl)c1cc(=O)c(O)cn1O (stereo partly specified) | 0.5 to 4 (≈ 0.882 to 7.06 µM) | 0.06 to 1 (≈ 0.106 to 1.76 µM) | 0.25 to 2 (≈ 0.441 to 3.53 µM) |  | 20 | 20 | 
29 | CC(C)[C@@H](O/N=C(\C(=O)N[C@@H]1C(=O)N(OS(=O)(=O)O)C1(C)C)c1nc(N)sc1Cl)c1cc(=O)c(O)cn1O | 0.5 to 4 (≈ 0.84 to 6.72 µM) | 0.5 to 2 (≈ 0.84 to 3.36 µM) | 0.25 to 64 (≈ 0.42 to 108 µM) | 0.125 to 1 (≈ 0.21 to 1.68 µM) |  |  | 
